Compounds with a hit are over-represented: about 1.8% of the library has one in this group of screens.
Autophagy mod – alters autophagy in cells; MEF GFP-LC3 puncta imaging; test concentration mostly 10 µM; calls only at 10 µM (by protocol); hit rate 0.98% among 190,000;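 active = percentage of spot-positive cells more than 3 SD above its plate mean, without a fluorescence outlier flag or 80% toxicity; inconclusive = no clear call, values can overlap the other calls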
TNF necrop inh – blocks TNF-alpha induced death of Jurkat FADD-/- cells | activation (protection from cell death), % at 10 µM | hit rate 0.068% among 220,000 | Jurkat FADD-/- TNF necroptosis rescue, ATP luminescence, 24 h; 0 = TNF only, 100 = no-TNF cells;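 active = activation, meaning protection from cell death, of at least 50% relative to plate controls; inactive = activation below 50%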;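 also: necroptosis triggered by 40 ng/mL TNF-alpha added together with compound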
Furin inhibitor – inhibitors of human furin | inhibition, % at 20 µM or 30 µM | hit rate 0.061% among 220,000 | P09958 | purified furin, fluorogenic substrate cleavage; in the data active = inhibition above about 25%
Target sequence (P09958 108-714 limits assumed): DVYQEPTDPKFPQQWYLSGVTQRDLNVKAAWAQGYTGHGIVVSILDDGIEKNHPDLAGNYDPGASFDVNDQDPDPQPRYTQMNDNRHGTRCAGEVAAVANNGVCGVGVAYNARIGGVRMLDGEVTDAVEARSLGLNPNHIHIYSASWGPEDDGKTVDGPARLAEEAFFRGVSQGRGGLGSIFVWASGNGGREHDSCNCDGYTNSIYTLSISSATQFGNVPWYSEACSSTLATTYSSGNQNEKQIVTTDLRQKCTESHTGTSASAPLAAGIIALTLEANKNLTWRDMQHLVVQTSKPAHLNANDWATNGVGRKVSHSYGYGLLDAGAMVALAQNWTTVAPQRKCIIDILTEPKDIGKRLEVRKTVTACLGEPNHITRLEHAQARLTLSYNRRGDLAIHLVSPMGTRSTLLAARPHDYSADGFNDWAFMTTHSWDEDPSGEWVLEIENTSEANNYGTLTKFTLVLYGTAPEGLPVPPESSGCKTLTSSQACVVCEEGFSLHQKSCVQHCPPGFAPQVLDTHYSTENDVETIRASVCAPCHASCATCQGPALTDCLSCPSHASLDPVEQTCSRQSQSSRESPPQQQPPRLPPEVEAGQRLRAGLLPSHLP
HSV augment – increases HSV replication in cells; hit rate 0.005% among 220,000; AID 1956; maximum fold increase; HSV replication augmentation in cells, fold increase; in the data active = maximum fold increase above about 1.5; inconclusive = no clear call, values can overlap the other calls; tested in PC3 cells
zVAD death inh – L929 zVAD cell death inhibition; L929 zVAD necroptosis rescue, ATP luminescence, 24 h; with zVAD 60 µM; viability rescue, % at 10 µM; hit rate 0.38% among 220,000;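 active = activation, scaled between plate controls, above about 75%, limit read from the data; inactive = activation under that limit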
Dynein cargo inh – blocks dynein driven cargo transport along microtubules. 3617.4 mouse cells, GR-EGFP nuclear translocation imaging; test concentration mostly 20 µM; stimulated with dexamethasone, 1 µM; active compounds read low. z-score, hits read low. hit rate 0.47% among 220,000;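 active = plate z-score of nuclear minus cytoplasmic receptor signal below a set negative limit, without overly bright fluorescence or cell loss, cut at about -3.5 in these data, passing the limit was not always enough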;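 also: z-score of nuclear minus cytoplasmic ring GR-EGFP intensity difference per well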
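Medium: Induction medium lacking tetracycline, stripped serum | Probe or stimulus: 1.0 µM final dexamethasone stimulus | Schedule: 48 h induction, then 1 h compound, then 30 min agonist, 37 °C | Signal: Automated 10x imaging of fixed Hoechst-stained cells | Evaluation: Per-cell GR-EGFP intensity, nucleus versus surrounding cytoplasmic ring, well-averaged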
A number is an active result; i = inactive; ? = inconclusive; nt = no result shown; + = active, no number.

SMILES	Autophagy mod	TNF necrop inh	Furin inhibitor	HSV augment	zVAD death inh	Dynein cargo inh
CCCCC(=O)c1ccc(O)cc1	i	i	i	i	i	i
CC(=O)N(c1ccccc1)c1nnc(-c2cnc(C)cn2)s1	i	76	i	i	i	i
COc1ccc(C2Sc3nncn3N2Cc2ccc(C#N)cc2)cc1 (stereo not given)	+	i	i	i	i	i
N#CC(C#N)=Cc1ccccc1OCc1ccccc1	nt	i	i	i	i	i
CC(=O)Nc1nc(Cn2nnc(-c3ccc4c(c3)OCO4)n2)nc(N(C)C)n1	i	i	i	i	i	i
Cc1cc(C)c(Cn2cnc3ccccc32)c(C)c1	i	i	i	i	i	i
COc1ccc(NC(=S)NC(NC(=O)c2cccc(Cl)c2)C(Cl)(Cl)Cl)c([N+](=O)[O-])c1 (stereo not given)	+	i	i	i	i	i
COC(=O)c1ccccc1NC(=O)CSc1ncn[nH]1	nt	i	i	i	i	i
N#CC(C#N)=C1C=CC=CN1/C(=C\c1ccccc1)C(=O)c1cccs1	i	i	i	?	i	i
COCC(=O)N(Cc1ccco1)c1nnc(C2CCOC2)s1 (stereo not given)	+	i	i	i	i	i
COc1cccc(-n2c(SCC(=O)Nc3cc(C)on3)nc3ccccc3c2=O)c1	i	i	i	i	i	i
COc1ccc(-n2cnc3cc(NS(=O)(=O)c4ccccc4)ccc32)cc1	i	53	i	i	i	i
O=C1/C(=C/c2ccncc2)CCc2ccccc21	nt	i	i	i	i	i
CC(C)C(=O)c1cn(CC(=O)NCC2CCCO2)c2ccccc12 (stereo not given)	i	i	i	i	i	i
CCOC(=O)C(C(=O)OCC)C1CCS(=O)(=O)C1 (stereo not given)	+	i	i	i	i	i
CCOc1ccccc1CNCCN1CCOCC1	i	i	i	i	i	i
N#C/C(=C\c1cn(CCOc2ccccc2F)c2ccccc12)C(=O)NCc1cccs1	+	i	i	i	i	i
Cc1cc(C)c(NC(=O)NC(=O)C(Cl)(Cl)Cl)c(C)c1	i	i	i	i	i	i
Cc1cc(=O)oc2cc(NC(=O)CC3(CC(=O)O)CCCC3)ccc12	nt	i	i	i	i	i
CC1CCN(Cc2ccc(NC(=O)C3CCN(c4nnc(-n5cccc5)s4)CC3)cc2)CC1	+	i	i	i	i	i
COC(C(=O)Nc1ccc(F)c(F)c1)c1ccccc1 (stereo not given)	i	99	i	i	i	i
COc1cccc(N=Nc2c(N)[nH][nH]c2=O)c1	i	i	i	i	i	i
CCC(=C(c1ccc(OC)cc1)c1ccc(OC)cc1)c1cn(CC(O)CN2CCN(C)CC2)c2ccccc12 (stereo not given)	+	i	i	nt	i	i
Cc1cc(=O)oc2cc(OCc3ccc(C(=O)OCC(=O)Nc4ccc(N(C)C)cc4)cc3)ccc12	i	i	i	i	i	i
COc1ccc(NC(=S)NC(NC(C)=O)C(Cl)(Cl)Cl)c([N+](=O)[O-])c1 (stereo not given)	i	i	i	i	i	i
SMILES	Autophagy mod	TNF necrop inh	Furin inhibitor	HSV augment	zVAD death inh	Dynein cargo inh
CCc1nnc(NC(=O)CSc2nnc(C3CCCCC3)n2-c2cccc(Cl)c2)s1	i	i	29	i	i	i
COc1ccc2[nH]cc(CCNS(=O)(=O)c3ccc(NC(C)=O)cc3)c2c1	+	i	i	i	i	i
N#C/C(=C/c1ccc(N2CCCCCC2)o1)c1cccc(F)c1	+	i	i	i	i	i
CCOc1cccc2cc(-c3csc(NC(=O)CCC(=O)N4CCC(C)CC4)n3)c(=O)oc12	+	i	i	i	i	i
CCn1c(SCC(=O)Nc2cc(C)on2)nc2sc3c(c2c1=O)CCCC3	+	i	i	nt	i	i
CCOC(=O)C1CCCN(C(=O)c2ccc(CNS(=O)(=O)c3ccc(C)cc3)cc2)C1 (stereo not given)	i	i	i	i	i	i
Nc1ccccc1-c1nnn(CC(=O)N2CCCc3ccccc32)n1	+	i	i	i	i	i
COc1ccc(N=CC2=C(O)CC(C)(C)CC2=O)cc1	i	i	34.3	i	i	i
O=C(NCCC1=CCCCC1)C(=O)NCc1ccncc1	i	i	i	i	i	i
CCC(C(=O)NC1CCCCC1)N(Cc1cccs1)C(=O)c1snc(C(N)=O)c1N (stereo not given)	i	i	i	i	i	i
CCCNC(=O)c1cccc(COCC(F)(F)C(F)F)c1	i	i	i	i	i	i
Cc1cc(O)c(-c2cc(O)c(C)cc2O)cc1O	nt	i	i	i	i	-6
COc1ccc(C(=O)NC2=Nc3ccccc3N=C(C)C2c2ccccc2)cc1 (stereo not given)	nt	i	i	i	i	i
COc1ccc(-c2nnc3ccc(SCC(=O)Nc4nc5ccccc5s4)nn23)cc1OC	i	i	i	i	i	i
CN(C)S(=O)(=O)c1cccc(NC(=O)CCc2c[nH]c3ccccc23)c1	i	i	i	i	i	i
Cn1c(=O)oc2cc(S(=O)(=O)N3CCC(C(=O)NCc4ccc(F)cc4)CC3)ccc21	+	i	i	i	i	i
C/C(N)=C(/C#N)C(=O)CSc1nnc(-c2ccccc2)n1C	nt	i	i	i	i	i
COc1cccc(-n2nnnc2SCC(=O)Nc2ccc(C(C)=O)cc2)c1	i	i	i	i	i	i
N=c1sccn1CC(=O)Nc1ccc(SC(F)F)cc1	+	i	i	i	i	i
Cc1ccc2nc(SCC(=O)Nc3ccccc3N3CCOCC3)c(C#N)cc2c1	+	i	i	nt	i	i
CCOC(=O)C1CCN(C(=O)c2ccc(CNS(=O)(=O)c3ccc(OC)cc3)cc2)CC1	+	i	i	i	i	i
Cn1cnc([N+](=O)[O-])c1SCC(O)CN1CCCCC1 (stereo not given)	+	i	i	i	i	i
CCO[C@@H]1OC(C(=O)NCc2ccccc2)=C[C@H](c2coc3ccccc3c2=O)[C@H]1CCCO	i	i	i	nt	i	i
Cc1cc(C)cc(N=c2c([N+](=O)[O-])nn(-c3cccc(Cl)c3)n2O)c1	+	i	i	i	i	i
COc1ccc(/C=C(\NC(=O)c2ccccc2)C(=O)OC[C@@H]2CCC[N+]3(C)CCCCC23)cc1OC (stereo not given in full)	i	i	i	i	i	i
SMILES	Autophagy mod	TNF necrop inh	Furin inhibitor	HSV augment	zVAD death inh	Dynein cargo inh
O=C(Cn1nnc(-c2ccc(CN3CCOCC3)cc2)n1)N1CCCc2ccccc21	i	i	i	i	i	i
CNC(CC(=O)c1ccc([N+](=O)[O-])cc1)C(Cl)(Cl)Cl (stereo not given)	i	i	i	i	i	-3.54
Cc1nn(CC(=O)NCc2ccc(-n3cccn3)cc2)c(C)c1[N+](=O)[O-]	i	i	i	i	i	i
COC(=O)c1cc(-c2ccc(S(=O)(=O)N3CCCCC3)cc2)c(C(F)(F)F)s1	nt	i	i	i	i	i
CN(C)c1ccc(C(=O)c2ccc(N(C)C)c3ccccc23)cc1	+	i	i	nt	i	i
CC(C)c1ccc(/C=N/NC(=O)c2c(Cl)cnn2C)cc1	i	i	i	i	i	i
Cc1sc2nc(C(C)C)nc(SCC(=O)N3c4ccccc4CC3C)c2c1C (stereo not given)	+	i	i	i	i	i
